Two molecules from ChEMBL document CHEMBL2440113, “Synthesis, radiofluorination, and in vivo evaluation of novel fluorinated and iodinated radiotracers for PET imaging and targeted radionuclide therapy of melanoma” (J Med Chem, 2013) can be followed below.

Structures are written as SMILES.

The test system of series [1] is Nucleic Acid. The series can be described thus: Ratio of drug level in tumor to bone in C57BL/6J mouse harboring mouse B16-Bl6 cells at 9 to 12 MBq, iv after 1 hr by PET analysis. Format: ADME, organism-based. The note with it: in vivo. The method in brief: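 Ex vivo biodistribution. C57BL/6J mice bearing subcutaneous B16Bl6 tumours (3x10⁵ cells, shoulder), day 10 or 14, received [18F]tracer iv (9-12 MBq). They were killed by CO₂ at 1, 2 or 3 h. Tumours and organs were excised, weighed and gamma-counted. Results are decay-corrected % ID/g; ratios are tumour over tissue. n=3-6 per group; mean ± SD.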

Series [2] relates to Blood. The series can be described thus: Biodistribution in blood of C57BL/6J mouse harboring mouse B16-Bl6 cells at 9 to 12 MBq, iv after 2 hrs by PET analysis. The note with it: in vivo. The format is ADME, organism-based. The method in brief:
(§1)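 Ex vivo dissection in B16Bl6-bearing C57BL/6J mice (3x10⁵ cells s.c. right shoulder), done at day 10 or 14 after implantation. The ¹⁸F tracer was given i.v. at 9-12 MBq. Mice were killed by CO₂ at 1, 2 or 3 h. Tumor, organs and tissues were excised, weighed and gamma-counted, then decay-corrected and expressed as %ID/g. n=3-6 per group; mean ± SD.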

The test system of series [3] is Mus musculus. Put plainly: Ratio of drug level in tumor to blood in C57BL/6J mouse harboring mouse B16-Bl6 cells at 9 to 12 MBq, iv after 2 hrs by PET analysis. The conditions noted are these: tumour.
Series [4] deals with Blood. The series can be described thus: Biodistribution in blood of C57BL/6J mouse harboring mouse B16-Bl6 cells at 9 to 12 MBq, iv after 3 hrs by PET analysis. The note with it: in vivo. Format: ADME, organism-based. The method in brief: as §1
Series [5] deals with Muscle tissue. Put plainly: Biodistribution in muscle of C57BL/6J mouse harboring mouse B16-Bl6 cells at 9 to 12 MBq, iv after 1 hr by PET analysis. Format: ADME, organism-based. The conditions noted are these: in vivo. In a few lines: as §1
Series [6] concerns Blood. The series can be described thus: Biodistribution in blood of C57BL/6J mouse harboring mouse B16-Bl6 cells at 9 to 12 MBq, iv after 1 hr by PET analysis. Format: ADME, organism-based. The conditions noted are these: in vivo. In a few lines:
as §1

Series [7] deals with Heart. The series can be described thus: Biodistribution in heart of C57BL/6J mouse harboring mouse B16-Bl6 cells at 9 to 12 MBq, iv after 1 hr by PET analysis. Format: ADME, organism-based. The note with it: in vivo. In a few lines:
as §1

Series [8] concerns Brain. The series can be described thus: Biodistribution in brain of C57BL/6J mouse harboring mouse B16-Bl6 cells at 9 to 12 MBq, iv after 2 hrs by PET analysis. The format is ADME, organism-based. The note with it: in vivo. The method in brief:
as §1

The subject of series [9] is Liver. Put plainly: Biodistribution in liver of C57BL/6J mouse harboring mouse B16-Bl6 cells at 9 to 12 MBq, iv after 3 hrs by PET analysis. Format: ADME, organism-based. The conditions noted are these: in vivo. The method in brief: as §1
Series [10] relates to Mus musculus. The series can be described thus: Ratio of drug level in tumor to bone in C57BL/6J mouse harboring mouse B16-Bl6 cells at 9 to 12 MBq, iv after 2 hrs by PET analysis. The conditions noted are these: in vivo.
Series [11] concerns Muscle tissue. The series can be described thus: Biodistribution in muscle of C57BL/6J mouse harboring mouse B16-Bl6 cells at 9 to 12 MBq, iv after 2 hrs by PET analysis. Format: ADME, organism-based. The conditions noted are these: in vivo. The method in brief:
as §1

Series [12] deals with Bone. The series can be described thus: Biodistribution in bone of C57BL/6J mouse harboring mouse B16-Bl6 cells at 8 to 12 MBq, iv after 1 hr by PET analysis. Format: ADME, organism-based, Bone element. The note with it: in vivo. In a few lines:
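C57BL/6J mice were inoculated s.c. on the right shoulder with 3x10⁵ B16Bl6 cells in PBS under isoflurane, and imaged at day 10 or 14 (tumor volume 431.8 ± 154.3 mm³). The ¹⁸F tracer was given i.v. via tail vein, 8-12 MBq (methods: 9-12 MBq/0.15 mL). Under ketamine/xylazine i.p., a 25-min whole-body static PET scan ran at 1 h. ROI %ID/g = counts/g/min ÷ injected dose. n=2-8; mean ± SD.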

The test system of series [13] is Kidney. The series can be described thus: Biodistribution in kidney of C57BL/6J mouse harboring mouse B16-Bl6 cells at 9 to 12 MBq, iv after 2 hrs by PET analysis. Format: ADME, organism-based. The note with it: in vivo. The method in brief: as §1
A short description of series [14]: Stability of the compound in urine of C57BL/6J mouse harboring mouse B16-Bl6 cells assessed as unchanged drug level at 18 MBq, iv after 1 hr. Format: ADME, organism-based. The note with it: read-out: Stability. In a few lines: (§2)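 Metabolite analysis in six B16Bl6 tumour-bearing mice given 18 MBq iv, killed at 30 min, 1 h or 2 h. Plasma (centrifuged) and bladder urine were injected directly. Pooled tumours, eyes and livers were homogenized in MeOH/NH₄OH 99.8:0.2, centrifuged, filtered and concentrated. Samples ran on radio-HPLC (C18, MeOH/H₂O/NH₄OH gradient) in duplicate; result is % unchanged tracer of total radioactivity.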

Series [15] in a line: Stability of the compound in urine of C57BL/6J mouse harboring mouse B16-Bl6 cells assessed as unchanged drug level at 18 MBq, iv after 2 hrs. Format: ADME, organism-based. The note with it: in vivo. In a few lines:
as §2

A short description of series [16]: Stability of the compound in tumor of C57BL/6J mouse harboring mouse B16-Bl6 cells assessed as unchanged drug level at 18 MBq, iv after 2 hrs. The conditions noted are these: read-out: Stability. The format is ADME, organism-based, Neoplasm. In a few lines: as §2
A short description of series [17]: Stability of the compound in eyes of C57BL/6J mouse harboring mouse B16-Bl6 cells assessed as unchanged drug level at 18 MBq, iv after 2 hrs. The format is ADME, organism-based, Eye. The note with it: read-out: Stability. The method in brief:
as §2

A short description of series [18]: Stability of the compound in eyes of C57BL/6J mouse harboring mouse B16-Bl6 cells assessed as unchanged drug level at 18 MBq, iv after 1 hr. Format: ADME, organism-based, Eye. The note with it: read-out: Stability. In a few lines: as §2
Series [19] in a line: Stability of the compound in liver of C57BL/6J mouse harboring mouse B16-Bl6 cells assessed as unchanged drug level at 18 MBq, iv after 1 hr. The note with it: read-out: Stability. Format: ADME, organism-based. In a few lines: as §2
Series [20] concerns Liver. Put plainly: Stability of the compound in liver of C57BL/6J mouse harboring mouse B16-Bl6 cells assessed as unchanged drug level at 18 MBq, iv after 2 hrs. The note with it: in vivo. The format is ADME, organism-based. The method in brief: as §2
Series [21] has as its system Blood. The series can be described thus: Stability of the compound in blood of C57BL/6J mouse harboring mouse B16-Bl6 cells assessed as unchanged drug level at 18 MBq, iv after 2 hrs. The format is ADME, organism-based. The note with it: in vivo. In a few lines: as §2
Series [22] can be described thus: Stability of the compound in tumor of C57BL/6J mouse harboring mouse B16-Bl6 cells assessed as unchanged drug level at 18 MBq, iv after 30 mins. The format is ADME, organism-based, Neoplasm. The note with it: read-out: Stability.

As to `CCN(CCNC(=O)c1cnc2cc(I)ccc2n1)CCOCCOCCOCCOCCOCCOCCOCC[18F]`, the Ratio is reported as 5.35 in [1], 4.01 in [3] and 2.75 in [10]. In addition, the Drug uptake in [2] is recorded as 1.37 % ID/g; in series [4], 0.99 % ID/g; in [5], 1.07 % ID/g; in [6], 1.15 % ID/g; in series [7], 1.58 % ID/g; in series [8] it was 1.03 % ID/g. The Drug uptake was 2.6 % ID/g in series [9], 1.04 % ID/g in [11], 2.48 % ID/g in series [12] and 3.52 % ID/g in series [13].
With `CCN(CCNC(=O)c1cnc2cc(I)ccc2n1)CCOCCOCCOCC[18F]`, the Ratio in [1] is reported as 10.11; in series [3], 12.19; in series [10] it was 7.13. The remaining at 1 h in series [14] was 0.1%; in [18], more than 99%; in series [19], 8%. For the same molecule, the Drug uptake was 1.12 % ID/g in series [2]; 0.8 % ID/g in series [4]; 1.17 % ID/g in [5]; 1.42 % ID/g in series [6]; 2.72 % ID/g in series [7]; 1.39 % ID/g in series [8]. In addition, the Drug uptake is on record as 1.99 % ID/g in [9], 0.92 % ID/g in [11], 1.98 % ID/g in series [12] and 2.18 % ID/g in [13]. Besides, the Stability result in series [15], in series [20] and in series [21] was “Unstable” throughout. The remaining at 2 h in series [16] and in series [17] was more than 99% throughout. The remaining at 0.5 h in [22] was more than 99%.
